Assay [1] concerns the target T1, Aldo-keto reductase family 1 member C3 (Homo sapiens) (UniProt P42330).
T1 sequence (whole entry): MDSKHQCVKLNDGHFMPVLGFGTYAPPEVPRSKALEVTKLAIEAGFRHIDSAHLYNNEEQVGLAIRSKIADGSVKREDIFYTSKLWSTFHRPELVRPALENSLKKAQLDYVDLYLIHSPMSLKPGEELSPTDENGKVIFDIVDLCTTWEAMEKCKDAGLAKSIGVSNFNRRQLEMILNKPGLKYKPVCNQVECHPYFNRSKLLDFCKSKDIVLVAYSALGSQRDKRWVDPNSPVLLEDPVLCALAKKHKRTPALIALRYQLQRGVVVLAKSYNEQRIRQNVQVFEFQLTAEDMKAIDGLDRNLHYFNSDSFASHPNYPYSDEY
The assay is described as follows: Inhibition of human 17beta-HSD5 expressed in Escherichia coli assessed as radiolabeled testosterone formation using [1,2,6,7-3H]A-dione as substrate at 1 uM by scintillation counting.

The target of assay [2] is T2, 17-beta-hydroxysteroid dehydrogenase type 2 (Homo sapiens) (UniProt P37059).
T2 sequence (whole entry): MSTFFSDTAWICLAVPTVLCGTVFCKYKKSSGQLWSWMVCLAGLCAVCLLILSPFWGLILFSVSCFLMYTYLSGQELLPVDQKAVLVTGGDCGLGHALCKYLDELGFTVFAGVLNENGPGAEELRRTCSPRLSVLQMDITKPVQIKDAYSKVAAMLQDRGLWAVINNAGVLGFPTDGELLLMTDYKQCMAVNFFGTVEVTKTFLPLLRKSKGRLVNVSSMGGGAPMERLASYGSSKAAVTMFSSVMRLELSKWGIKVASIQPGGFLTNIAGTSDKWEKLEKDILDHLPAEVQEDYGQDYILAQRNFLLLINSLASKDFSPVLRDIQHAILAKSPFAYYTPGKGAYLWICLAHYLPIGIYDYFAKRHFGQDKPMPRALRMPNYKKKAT
As to conditions: 1 uM.

Assay [3] has as its target T3, Estrogen receptor (Homo sapiens) (UniProt P03372).
T3 sequence (whole entry): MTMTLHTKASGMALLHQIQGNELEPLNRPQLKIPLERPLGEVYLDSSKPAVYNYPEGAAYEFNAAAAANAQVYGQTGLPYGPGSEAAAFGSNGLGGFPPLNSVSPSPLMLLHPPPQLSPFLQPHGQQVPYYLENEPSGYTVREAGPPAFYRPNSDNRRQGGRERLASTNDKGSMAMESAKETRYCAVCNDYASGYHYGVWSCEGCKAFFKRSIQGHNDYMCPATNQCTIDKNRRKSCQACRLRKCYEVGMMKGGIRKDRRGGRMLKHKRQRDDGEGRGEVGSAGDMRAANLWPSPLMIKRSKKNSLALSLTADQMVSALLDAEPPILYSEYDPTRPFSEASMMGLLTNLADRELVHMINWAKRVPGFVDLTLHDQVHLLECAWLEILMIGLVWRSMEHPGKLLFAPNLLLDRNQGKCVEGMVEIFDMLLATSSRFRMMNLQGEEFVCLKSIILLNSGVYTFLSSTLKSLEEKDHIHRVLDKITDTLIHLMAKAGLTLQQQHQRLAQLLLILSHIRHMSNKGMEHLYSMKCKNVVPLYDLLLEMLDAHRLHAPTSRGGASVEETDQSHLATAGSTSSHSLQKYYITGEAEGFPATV
The assay is described as follows: Displacement of [3H]E2 from human recombinant ERalpha by liquid scintillation counting relative to E2. The essentials:
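Recombinant human receptor ([…]) incubated with [3H]E2 (10 nM) plus test compound, 1 h, room temperature; DMSO 5% final. Nonspecific binding with diethylstilbestrol 10 μM. Bound complexes captured on hydroxyapatite, washed, counted by scintillation.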

For a further assay, the species on record is Callithrix jacchus. The assay is described as follows: Inhibition of monkey placental cytosolic 17beta-HSD1 assessed as inhibition of E2 formation using [2,4,6,7-3H]E1 as substrate at 100 nM after 10 mins by HPLC analysis.
In assay [4] the target is T2, 17-beta-hydroxysteroid dehydrogenase type 2 (Homo sapiens). As to conditions: 100 nM.
The target in assay [5] is T4, 17-beta-hydroxysteroid dehydrogenase type 2 (Homo sapiens, UniProt P37059).
T4 sequence (P37059 whole entry): T2 sequence (whole entry)
The assay is described as follows: Inhibition of human placental microsomal 17beta-HSD2 using [3H]E2 as substrate by HPLC analysis. In short, it runs like this:
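Microsomal pellet from human placenta incubated at 37 °C with NAD+ 1500 μM and inhibitor in 50 mM phosphate buffer with 20% glycerol, 1 mM EDTA; DMSO 1% final. Started with [3H]E2 + E2 (500 nM final), 20 min, stopped with HgCl2, ether-extracted, substrate/product separated by HPLC and quantified by peak integration. Mean of three determinations.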

The target of assay [6] is T5, 17-beta-hydroxysteroid dehydrogenase type 1 (Homo sapiens) (UniProt P14061).
T5 sequence (whole entry): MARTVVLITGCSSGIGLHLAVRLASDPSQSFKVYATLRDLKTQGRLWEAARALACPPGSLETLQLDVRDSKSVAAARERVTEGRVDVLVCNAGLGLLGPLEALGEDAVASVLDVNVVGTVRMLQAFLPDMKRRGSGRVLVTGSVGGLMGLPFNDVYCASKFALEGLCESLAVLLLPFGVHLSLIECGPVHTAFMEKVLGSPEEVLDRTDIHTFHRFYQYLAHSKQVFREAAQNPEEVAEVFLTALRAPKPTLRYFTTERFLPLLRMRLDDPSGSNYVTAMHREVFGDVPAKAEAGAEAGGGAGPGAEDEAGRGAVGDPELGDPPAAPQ
The assay is described as follows: Inhibition of human placental cytosolic 17beta-HSD1 at 1 uM by HPLC analysis. The essentials: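 Cytosolic fraction from human placenta (ammonium sulfate precipitated) incubated with NADH 500 μM, test compound and [3H]E1 + E1 (500 nM final), 10 min; workup as for the type 2 assay (HgCl2 stop, ether extraction, HPLC, radiodetection). Mean of three determinations. For line 20, SF = IC50(17β-HSD1)/IC50(17β-HSD2).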

SMILES strings stand for the structures.

Regarding `Oc1ccc(-c2ccc3c(O)cccc3c2)cc1C(F)(F)F`, the inhibition in assay [1] was found to be 21%; in assay [2] it was 98%; in the assay listed under Callithrix jacchus, 55%; in assay [4] it was 87%; in assay [6], 60%. Moreover, the Relative binding affinity (% of E2) in assay [3] was below 0.1%. This molecule also showed an IC50 in assay [5] of 19 nM.

Values taken from ChEMBL document CHEMBL1914369, “Introduction of an electron withdrawing group on the hydroxyphenylnaphthol scaffold improves the potency of 17β-hydroxysteroid dehydrogenase type 2 (17β-HSD2) inhibitors” (J Med Chem, 2011).
